Here are results for 9 compounds from ChEMBL document CHEMBL4725316, “Discovery of novel anti-breast cancer agents derived from deguelin as inhibitors of heat shock protein 90 (HSP90)” (Bioorg Med Chem Lett, 2020).

In data set [1] the test system is JIMT-1. In words: Cytotoxicity against human JIMT-1 cells assessed as reduction in cell viability at 10 uM incubated for 72 hrs by MTS assay relative to control. The data set is classed as functional. To be noted: JIMT-1, read-out: INH. The method in brief: (§1)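 Single-concentration primary screen: trastuzumab-sensitive BT474, trastuzumab-resistant JIMT-1 (HER2-positive breast cancer) or normal human embryonic kidney HEK293 cells exposed to compound at 10 μM for 72 h; viability by MTS assay versus DMSO control. Mean ± SEM of at least three independent experiments; Student's t-test.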
Background: Tetrazolium dyes change colour on reduction, which living cells bring about.

The test system of data set [2] is BT-474. In words: Cytotoxicity against human BT-474 cells assessed as reduction in cell viability at 10 uM incubated for 72 hrs by MTS assay relative to control. Type of data set: functional. To be noted: BT-474, read-out: INH. The method in brief: as §1
For another data set, the system named is HEK293. In words: Cytotoxicity against human HEK293 cells assessed as reduction in cell viability at 10 uM incubated for 72 hrs by MTS assay. Type of data set: cell-based. The settings on record: hek293, 72 h. The method in brief: as §1
Data set [3] deals with T1, Heat shock protein HSP90 (Homo sapiens) (UniProt P07900+P08238). In words: Inhibition of HSP90 in human BT-474 cells assessed as reduction in EGFR phosphorylation at 10 uM incubated for 72 hrs by immunoblot analysis. Type of data set: cell-based. The method in brief:
(§2)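 BT474 and JIMT-1 cells treated 72 h with indicated compound concentrations or vehicle; 30 μg total lysate protein resolved by SDS-PAGE and immunoblotted for HER2, phospho-HER2 (Tyr1221/1222), EGFR, phospho-EGFR (Tyr1068), survivin, HSP90 and HSP70, with actin as loading control.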
For orientation: In western blotting, separated proteins are transferred to a membrane and probed.

The target of data set [4] is T1, Heat shock protein HSP90 (Homo sapiens). In words: Inhibition of HSP90 in human BT-474 cells assessed as reduction in HER2 expression at 10 uM incubated for 72 hrs by immunoblot analysis. The data set is classed as cell-based. The method in brief:
as §2

Data set [5] shares this target. Description: Inhibition of HSP90 in human BT-474 cells assessed as reduction in HER2 phosphorylation at 10 uM incubated for 72 hrs by immunoblot analysis. Type of data set: cell-based. In a few lines: as §2
For data set [6] the target is unchanged. In words: Inhibition of HSP90 in human BT-474 cells assessed as reduction in HSP70 expression at 10 uM incubated for 72 hrs by immunoblot analysis. Type of data set: cell-based. The method in brief:
as §2

The target is the same in data set [7]. In words: Inhibition of HSP90 in human JIMT-1 cells assessed as reduction in HSP70 expression at 5 uM incubated for 72 hrs by immunoblot analysis. Type of data set: cell-based. In a few lines: as §2
The target is the same in data set [8]. In words: Inhibition of HSP90 in human BT-474 cells assessed as reduction in HSP90 expression at 10 uM incubated for 72 hrs by immunoblot analysis. The data set is classed as cell-based. The method in brief:
as §2

Data set [9] has the same target. Description: Inhibition of HSP90 in human JIMT-1 cells assessed as reduction in HER2 phosphorylation at 5 uM incubated for 72 hrs by immunoblot analysis. Type of data set: cell-based. In a few lines: as §2
Data set [10] shares this target. Description: Inhibition of HSP90 in human JIMT-1 cells assessed as reduction in HSP70 expression at 10 uM incubated for 24 hrs by DAPI staining based confocal microscopy. The data set is classed as cell-based. In a few lines: (§3)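 Immunocytochemistry: cells treated 24 h with compound (10 μM) or geldanamycin (0.3 μM), immunostained for HSP70 with DAPI nuclear counterstain, imaged by confocal microscopy at ×500 original magnification.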

The subject of data set [11] is BT-474. In words: Cytotoxicity against human BT-474 cells assessed as reduction in cell viability incubated for 72 hrs by MTS assay. Type of data set: functional, cell-based. In a few lines:
(§4)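 Dose-response in BT474 (trastuzumab-sensitive) and JIMT-1 (trastuzumab-resistant) HER2-positive breast cancer cells: compound at 0.1, 0.5, 1, 5, 10 or 20 μM for 72 h, viability by MTS assay. IC50 with 95% confidence intervals calculated from the curves; mean ± SEM of at least three independent experiments, one-way ANOVA with Bonferroni post hoc test versus DMSO control.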

Data set [12] addresses T1, Heat shock protein HSP90 (Homo sapiens). Description: Inhibition of HSP90 in human JIMT-1 cells assessed as reduction in EGFR expression at 5 uM incubated for 72 hrs by immunoblot analysis. The data set is classed as cell-based. In a few lines:
as §2

The target is the same in data set [13]. In words: Inhibition of HSP90 in human BT-474 cells assessed as reduction in EGFR expression at 10 uM incubated for 72 hrs by immunoblot analysis. Type of data set: cell-based. In a few lines: as §2
Data set [14] shares this target. Description: Inhibition of HSP90 in human JIMT-1 cells assessed as reduction in survivin expression at 5 uM incubated for 72 hrs by immunoblot analysis. The data set is classed as cell-based. The method in brief:
as §2

Data set [15] shares this target. In words: Inhibition of HSP90 in human JIMT-1 cells assessed as reduction in HSP90 expression at 5 uM incubated for 72 hrs by immunoblot analysis. The data set is classed as cell-based. In a few lines:
as §2

For data set [16] the target is unchanged. Description: Inhibition of HSP90 in human BT-474 cells assessed as reduction in survivin expression at 10 uM incubated for 72 hrs by immunoblot analysis. The data set is classed as cell-based. In a few lines: as §2
Data set [17] shares this target. Description: Inhibition of HSP90 in human JIMT-1 cells assessed as reduction in HER2 expression at 5 uM incubated for 72 hrs by immunoblot analysis. The data set is classed as cell-based. In a few lines:
as §2

Data set [18] shares this target. Description: Inhibition of HSP90 in human JIMT-1 cells assessed as reduction in EGFR phosphorylation at 5 uM incubated for 72 hrs by immunoblot analysis. Type of data set: cell-based. In a few lines: as §2
The target is the same in data set [19]. In words: Inhibition of HSP90 in human BT-474 cells assessed as reduction in HSP70 expression at 10 uM incubated for 24 hrs by DAPI staining based confocal microscopy. Type of data set: cell-based. The method in brief:
as §3

Data set [20] concerns JIMT-1. Description: Cytotoxicity against human JIMT-1 cells assessed as reduction in cell viability incubated for 72 hrs by MTS assay. Type of data set: functional, cell-based. In a few lines: as §4

Molecules are shown by their SMILES. The source made the active and inactive calls. The calls are words filed in the database; no cut-off is given here.

One may read the IC50 as the concentration that inhibits the measured activity by half.

`COc1cc(NC(=O)c2ccc3c(c2OC)C=CC(C)(C)O3)ccc1OCCCN1CCCCC1`: the inhibition at 10 µM in the data set with JIMT-1 [1] and in the data set with BT-474 [2] was greater than 50% each time.

As to `COc1cc(NC(=O)c2ccc3c(c2OC)C=CC(C)(C)O3)ccc1OCCCC1CCN(C)CC1`, the inhibition at 10 µM with JIMT-1 [1] and with BT-474 [2] was greater than 50% in each case.

For `COc1cc(NC(=O)c2ccc3c(c2OC)C=CC(C)(C)O3)ccc1OCCCC1CCN(CCO)CC1`, the inhibition at 10 µM in the data set on JIMT-1 [1] and in the data set with BT-474 [2] was greater than 50% throughout.

Take `COc1cc(NC(=O)c2ccc3c(c2OC)C=CC(C)(C)O3)ccc1OCC1CCNCC1`: the inhibition at 10 µM in the data set on JIMT-1 [1] and in the data set on BT-474 [2] was greater than 50% each time.

As to `COc1cc(NC(=O)c2ccc3c(c2OC)C=CC(C)(C)O3)ccc1OCCCC1CCCCN1` (centres undefined), the inhibition at 10 µM in the data set on JIMT-1 [1] and in the data set on BT-474 [2] was greater than 50% each time.

With `COc1cc(NC(=O)c2ccc3c(c2OC)C=CC(C)(C)O3)ccc1OCCC1CCCCN1` (centres undefined), the figures for the Activity entry in the data set on HEK293, in the data set with BT-474 [11] and in the data set with JIMT-1 [20] were “Non-Toxic”, “Dose-dependent effect” and “Dose-dependent effect”, respectively. In addition, the inhibition entry in data set [3], in [4], in data set [5], in data set [9], in [12] and in [13] was “Active” each time. In addition, the inhibition result in data set [14], in data set [16], in data set [17] and in [18] was “Active” each time. The inhibition result in data set [6], in data set [7], in data set [8], in data set [10], in [15] and in [19] was “inactive” each time. For the same compound, the IC50 in the data set with BT-474 [11] (BT-474, 72 h) is 8.53 µM; in the data set with JIMT-1 [20] (JIMT-1, 72 h), 4.45 µM. Also, the inhibition at 10 µM in the data set with JIMT-1 [1] and in the data set with BT-474 [2] was greater than 50% in each case.

In the case of `COc1cc(NC(=O)c2ccc3c(c2OC)C=CC(C)(C)O3)ccc1OCCCC1CCNCC1`, the inhibition at 10 µM in the data set on JIMT-1 [1] and in the data set on BT-474 [2] was greater than 50% in each case.

As for `COc1cc(NC(=O)c2ccc3c(c2OC)C=CC(C)(C)O3)ccc1OCC1CCN(C)CC1`, the inhibition at 10 µM in the data set on JIMT-1 [1] and in the data set with BT-474 [2] was greater than 50% each time.

Regarding `COc1cc(NC(=O)c2ccc3c(c2OC)C=CC(C)(C)O3)ccc1OCCC1CCCCN1C` (centres undefined), the inhibition at 10 µM with JIMT-1 [1] and in the data set on BT-474 [2] was greater than 50% in each case.
